Experimental data as given in PMC3947039 (ACS chemical biology, 2013).

Assays:
MMP-19 = conditions: at 30 μM; cited from earlier work
ADAM10 = conditions: at 20 μM; cited from earlier work
MMP-9 = MMP-9 (Mus musculus, UniProt P41245); test: In-situ zymography with DQ-gel in diabetic wound tissues; assay type: in vivo; conditions: db/db mice, versus vehicle
Procedure, shortened: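 db/db wounds were treated topically with the test compound or vehicle. Wound sections were incubated with the fluorogenic MMP gelatin substrate DQ-gel to localise MMP activity in situ. Nuclei were counterstained with DAPI, and the green fluorescence was imaged merged with the DAPI signal.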

MMP-1 = conditions: at 250 μM; cited from earlier work
ADAM17 = conditions: read-out: Ki ADAM17; competitive; cited from earlier work
db/db mice [1] = test: H&E staining of wounds, re-epithelialization, db/db mice; assay type: in vivo, mouse; conditions: topical, day 14
Procedure, shortened: (§1)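 Wounds were treated topically with the test compound in saline, or with saline vehicle alone. Wounds were imaged at a common scale. Day-14 wound tissue was H&E stained, and the re-epithelialized region was traced on the sections.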

db/db mice [2] = test: Excisional diabetic wound-healing model, topical treatment; assay type: in vivo, mouse
Procedure, shortened: (§2)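 Test compound dissolved in saline at 5.0 mg mL−1 as the dosing solution; saline vehicle; both filter-sterilised. Applied topically to excisional wounds in db/db or wild-type mice. Wound healing scored on days 1, 3, 7, 10 and 14, with n = 35, 28, 21, 14 and 7 mice on those days. Results given as mean ± SD, with treated versus vehicle compared statistically.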

[3] = system: apoptotic cells in wounds of diabetic mice; test: TUNEL apoptosis detection in diabetic wound tissues; assay type: in vivo, mouse; conditions: versus vehicle
MMP-7 = conditions: at 250 μM; cited from earlier work
ADAM9 = conditions: at 20 μM; cited from earlier work
wild-type mice [4] = test: H&E staining of wounds, re-epithelialization, wild-type mice; assay type: in vivo, mouse; conditions: topical, day 14
Procedure, shortened: as §1

wild-type mice [5] = test: Excisional wound-healing model in wild-type mice, topical treatment; assay type: in vivo, mouse
Procedure, shortened: as §2

[6] = system: non-diabetic wounds in pigs; conditions: cited from earlier work
[7] = system: non-diabetic wounds in rats; conditions: cited from earlier work
[8] = system: non-diabetic wounds in humans; conditions: cited from earlier work

Chain of MMP-9 (P41245 108-730): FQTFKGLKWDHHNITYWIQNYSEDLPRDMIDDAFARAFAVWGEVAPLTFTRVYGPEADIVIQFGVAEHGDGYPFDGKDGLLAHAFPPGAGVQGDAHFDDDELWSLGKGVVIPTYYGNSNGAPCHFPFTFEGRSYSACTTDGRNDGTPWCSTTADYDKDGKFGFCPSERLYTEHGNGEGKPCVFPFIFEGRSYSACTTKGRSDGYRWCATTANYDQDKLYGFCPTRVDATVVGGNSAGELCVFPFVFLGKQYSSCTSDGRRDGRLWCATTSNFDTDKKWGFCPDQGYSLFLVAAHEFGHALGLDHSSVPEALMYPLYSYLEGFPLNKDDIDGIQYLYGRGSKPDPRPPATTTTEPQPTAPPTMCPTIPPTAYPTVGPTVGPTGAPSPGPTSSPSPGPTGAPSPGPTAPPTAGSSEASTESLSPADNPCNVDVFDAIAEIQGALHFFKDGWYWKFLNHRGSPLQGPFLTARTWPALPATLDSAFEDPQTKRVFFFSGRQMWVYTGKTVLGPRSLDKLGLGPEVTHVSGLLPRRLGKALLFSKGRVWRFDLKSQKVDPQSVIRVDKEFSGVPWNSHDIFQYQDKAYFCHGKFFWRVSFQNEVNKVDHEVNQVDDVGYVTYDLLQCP

SMILES: Nc1ccc(Oc2ccc(S(=O)(=O)CC3CS3)cc2)cc1 (stereo not shown) [ND-322]
- inhibition of MMP-19 (MMP-19): 9%
- inhibition of ADAM10 (ADAM10): 21%
- gelatinase activity (due to MMP-9) in wound tissues (MMP-9): significantly decreased
- inhibition of MMP-1 (MMP-1): 10%
- Ki (ADAM17): 15.7 ± 2 µM
- re-epithelialization (H&E staining) (db/db mice [1]): complete re-epithelialization
- wound healing as a percentage of the initial wound area (db/db mice [2]; day 10, mean ± SD): 70 ± 16%
- wound healing as a percentage of the initial wound area (db/db mice [2]; day 14, mean ± SD): 92 ± 4%
- wound healing, difference versus vehicle-treated (db/db mice [2]; days 1, 3 and 7, p > 0.2): not statistically significant
- apoptosis in wound tissues (TUNEL) [3]: significantly decreased
- inhibition of MMP-7 (MMP-7): 16%
- inhibition of ADAM9 (ADAM9): 30%
- re-epithelialization (H&E staining) (wild-type mice [4]): complete re-epithelialization
- wound healing as a percentage of the initial wound area (wild-type mice [5]; day 7, mean ± SD): 62 ± 19%
- wound healing as a percentage of the initial wound area (wild-type mice [5]; day 10, mean ± SD): 82 ± 11%
- wound healing as a percentage of the initial wound area (wild-type mice [5]; day 14, mean ± SD): 96 ± 4%

SMILES: CNC(=O)[C@H](Cc1c[nH]c2ccccc12)NC(=O)[C@@H](CC(=O)NO)CC(C)C [ilomastat]
- epithelialization [6]: diminished epithelialization
- wound closure [6]: delayed wound closure
- epithelialization [7]: diminished epithelialization
- wound closure [7]: delayed wound closure
- epithelialization [8]: diminished epithelialization
- wound closure [8]: delayed wound closure
